Tests used:
[1] = system: Plasmodium falciparum; experiment: In vitro antimalarial activity against Plasmodium falciparum HB; assay type: functional, organism-based
Outline: (§1)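 Parasites kept in continuous culture in human erythrocytes in RPMI 1640 with 25 mM HEPES, 32 mM NaHCO3 and 10% human serum, gassed 3% O2/4% CO2/93% N2. 48-h assay at 2% parasitemia, 0.5% haematocrit, drugs from DMSO stocks diluted in medium, triplicate. [3H]-hypoxanthine added at 24 h, further 24 h at 37 °C, scintillation counting. IC50 by probit interpolation of log dose–response.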

[2] = system: Plasmodium falciparum; experiment: In vitro antimalarial activity against chloroquine-resistant Plasmodium falciparum K1; assay type: functional, organism-based; outline: as §1
[3] = system: Plasmodium yoelii; experiment: […] against Plasmodium yoelii NS in peter 4-day assay; assay type: functional; settings: 96 h, in the assay text read “In vivo” for “In vitro”
Outline: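 Male CD-1 mice (n = 5 per dose group) infected ip with 10^6 parasitized erythrocytes in PBS. Oral gavage dosing at time 0 (2 h post-inoculation) and on days 1, 2 and 3, at 25, 10, 3, 1, 0.3 and 0.1 mg/kg. On day 4, Giemsa-stained tail-blood films were read microscopically for parasite density, and ED50 was derived.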

SMILES | IC50 [1] [nM] | IC50 [2] [nM] | ED50 [3] [mg/kg]
CCCN(CCC)Cc1ccc(Nc2ccnc3cc(Cl)ccc23)cc1O | 19.8 | 30.6 | 
CCNCc1ccc(Nc2ccnc3cc(Cl)ccc23)cc1O [DESETHYL ISOQUINE] | 16.2 | 32.4 | 
CCN(CC)Cc1ccc(Nc2ccnc3cc(Cl)ccc23)cc1O | 9.02 |  | 
CC(C)(C)NCc1ccc(Nc2ccnc3cc(Cl)ccc23)cc1O [GSK-369796] | 30 | 32.8 | 
CCN(CC)Cc1ccc(Nc2ccnc3cc(Cl)ccc23)cc1O [ISOQUINE] |  |  | 2.65
CCN(CC)Cc1cc(Nc2ccnc3cc(Cl)ccc23)ccc1O.Cl |  | 15.1 | 7.65
CN(C)Cc1ccc(Nc2ccnc3cc(Cl)ccc23)cc1O | 14.8 | 18.6 | 
Oc1cc(Nc2ccnc3cc(Cl)ccc23)ccc1CN1CCCC1 | 28.4 | 21.8 | 
Oc1cc(Nc2ccnc3cc(Cl)ccc23)ccc1CN1CCOCC1 | 97.2 | 112 | 
CC(C)NCc1ccc(Nc2ccnc3cc(Cl)ccc23)cc1O | 20.2 | 26.2 | 
CCCCN(CCCC)Cc1ccc(Nc2ccnc3cc(Cl)ccc23)cc1O | 51.9 | 37.2 | 
Oc1cc(Nc2ccnc3cc(Cl)ccc23)ccc1CN1CCCCC1 | 9.07 | 20.3 | 

From ChEMBL document CHEMBL1144904, “Isoquine and related amodiaquine analogues: a new generation of improved 4-aminoquinoline antimalarials” (J Med Chem, 2003)
